According to ChEMBL document CHEMBL1154243, “Chemical Constituents of the Roots of Euphorbia micractina” (J Nat Prod, 2009):
pIC50: −log10 of the molar value. Calls of active or inactive are those of the source. No cut-off for these calls is given here.

What was measured:
[1] = system: Human immunodeficiency virus 1; assay: Antiviral activity against HIV-1 NL4-3 expressing VSV-G envelope infected in human 293T cells assessed as inhibition of viral replication after 48 hrs by Luciferase reporter gene assay; assay type: functional, organism-based
How it was run: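 VSV-G-pseudotyped, env-deficient pNL4-3.luc.R-E- virions made by calcium phosphate cotransfection of 293 cells, then filtered. Virions quantified by p24 ELISA and diluted to 0.2 ng p24/mL. Compounds added 15 min before virus, with solvent-only blank. Luciferase in lysates read 48 h post-infection. Zidovudine served as positive control.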

A2780 = assay: Cytotoxicity against human A2780 cells after 4 days by MTT assay; assay type: functional, cell-based
[2] = biological target: T1, Tyrosine-protein phosphatase non-receptor type 1 (Homo sapiens) (UniProt P18031); assay: Inhibition of GST-tagged human PTP1B
T1 sequence (whole entry): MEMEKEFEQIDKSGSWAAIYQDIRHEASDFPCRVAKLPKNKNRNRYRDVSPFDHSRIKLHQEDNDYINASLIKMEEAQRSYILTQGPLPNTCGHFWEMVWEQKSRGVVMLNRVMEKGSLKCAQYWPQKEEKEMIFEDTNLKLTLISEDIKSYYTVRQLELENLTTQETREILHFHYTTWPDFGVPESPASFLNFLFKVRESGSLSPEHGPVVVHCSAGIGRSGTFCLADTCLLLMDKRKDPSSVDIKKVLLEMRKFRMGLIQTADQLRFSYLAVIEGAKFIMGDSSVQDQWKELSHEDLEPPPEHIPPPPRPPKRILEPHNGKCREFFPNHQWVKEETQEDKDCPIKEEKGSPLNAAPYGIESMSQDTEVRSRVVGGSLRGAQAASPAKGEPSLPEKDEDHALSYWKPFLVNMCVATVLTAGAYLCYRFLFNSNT

`C[C@@H](C/C=C/C(C)(C)OO)[C@@H]1CC[C@]2(C)C3=C(CC[C@@]12C)[C@@]1(C)CC[C@H](O)C(C)(C)[C@@H]1CC3=O` was tested, and the inhibition [1] was “inactive”, the Activity (A2780) was “inactive” and the inhibition [2] was “inactive”.

`CCCCCCCCCCCCCCCCCCCCCCCCCCCCCCO` was tested, and the Activity [1] was “inactive”, the Activity (A2780) was “inactive” and the inhibition [2] was “inactive”.

`COc1cc2ccc(=O)oc2cc1O` was tested, and the Activity [1] was “inactive”, the Activity (A2780) was “inactive” and the inhibition [2] was “inactive”.

`C=C(C)[C@H](CC[C@H](C)[C@@H]1CC[C@]2(C)C3=C(CC[C@@]12C)[C@@]1(C)CC[C@H](O)C(C)(C)[C@@H]1CC3=O)OO` was tested, and the inhibition [1] was “inactive”, the Activity (A2780) was “inactive” and the inhibition [2] was “inactive”.

With `C=C(C)[C@@H]1CC[C@]2(CO)CC[C@]3(C)[C@H](CC[C@@H]4[C@@]5(C)CC[C@H](O)C(C)(C)[C@@H]5CC[C@]43C)[C@@H]12` [BETULIN] the Activity [1] was “inactive”, the pIC50 (A2780; A2780, 96 h) was 5.21 and the inhibition [2] was “inactive”.

With `C=C(C)[C@H](O)CC[C@H](C)[C@@H]1CC[C@]2(C)C3=C(CC[C@@]12C)[C@@]1(C)CC[C@H](O)C(C)(C)[C@@H]1CC3` the inhibition [1] was “inactive”, the Activity (A2780) was “inactive” and the inhibition [2] was “inactive”.

`CC1=C2C=C3CC[C@@H]4C(C)(C)[C@@H](O)CC[C@@]4(C)[C@@H]3C[C@H]2OC1=O` was tested, and the Activity [1] was “inactive”, the Activity (A2780) was “inactive” and the inhibition [2] was “inactive”.

`CCCCCCCCCCCCCCCC(=O)OCC(O)CO` (stereo not given) was tested, and the Activity [1] was “inactive”, the Activity (A2780) was “inactive” and the inhibition [2] was “inactive”.

With `C[C@@H](C/C=C/C(C)(C)OO)[C@@H]1CC[C@]2(C)C3=C(C(=O)C[C@@]12C)[C@@]1(C)CC[C@H](O)C(C)(C)[C@@H]1CC3=O` the inhibition [1] was “inactive”, the Activity (A2780) was “inactive” and the inhibition [2] was “inactive”.

In the case of `C/C1=C\[C@@H]2[C@H](CC[C@@]3(C)O[C@@H]3[C@H]3[C@@H](O)[C@@H](C)C[C@]3(OC(=O)c3ccccc3)C1=O)C2(C)C`, the Activity [1] was “inactive”, the Activity (A2780) was “inactive” and the inhibition [2] was “inactive”.

With `CCCCC/C=C/C=C\C(=O)O[C@H]1C(C)=C[C@]23C(=O)[C@@H](C=C(COC(C)=O)[C@@H](O)[C@]12O)[C@H]1[C@@H](C[C@H]3C)C1(C)C` the Activity [1] was “inactive”, the Activity (A2780) was “inactive” and the inhibition [2] was “inactive”.

With `O=C(O)/C=C/c1ccccc1` the Activity [1] was “inactive”, the Activity (A2780) was “inactive” and the inhibition [2] was “inactive”.

In the case of `CC[C@H](CC[C@@H](C)[C@H]1CC[C@H]2[C@@H]3CC=C4C[C@@H](O)CC[C@]4(C)[C@H]3CC[C@]12C)C(C)C`, the Activity [1] was “inactive”, the Activity (A2780) was “inactive” and the inhibition [2] was “inactive”.

`CC1=C2C=C3CC[C@@H]4C(C)(C)[C@H](O)CC[C@@]4(C)[C@@H]3C[C@H]2OC1=O` was tested, and the Activity [1] was “inactive”, the Activity (A2780) was “inactive” and the inhibition [2] was “inactive”.

In the case of `CC1(C)CC[C@]2(CO)CC[C@]3(C)C(=CC[C@@H]4[C@@]5(C)CC[C@H](O)C(C)(C)[C@@H]5CC[C@]43C)[C@@H]2C1`, the Activity [1] was “inactive”, the Activity (A2780) was “inactive” and the inhibition [2] was “inactive”.

In the case of `C=C(C)[C@@H](CC[C@H](C)[C@@H]1CC[C@]2(C)C3=C(CC[C@@]12C)[C@@]1(C)CC[C@H](O)C(C)(C)[C@@H]1CC3=O)OO`, the inhibition [1] was “inactive”, the Activity (A2780) was “inactive” and the inhibition [2] was “inactive”.

`CC1=C2C=C3CC[C@@H]4C(C)(C)C(=O)CC[C@@]4(C)[C@@H]3C[C@H]2OC1=O` was tested, and the Activity [1] was “inactive”, the Activity (A2780) was “inactive” and the inhibition [2] was “inactive”.

In the case of `CC(=O)O[C@]12C[C@H](C)[C@H](O)[C@@H]1/C=C(\C)CC[C@H]1[C@@H](/C=C(\C)C2=O)C1(C)C`, the Activity [1] was “inactive”, the Activity (A2780) was “inactive” and the inhibition [2] was “inactive”.

`C/C1=C\[C@@H]2[C@H](CC[C@@]3(C)O[C@@H]3[C@H]3[C@@H](O)[C@@H](C)C[C@]3(OC(=O)/C=C/c3ccccc3)C1=O)C2(C)C` [JOLKINOL B] was tested, and the pIC50 ([1]; Human immunodeficiency virus 1, NL4-3, HEK-293T) was 4.90, the Activity (A2780) was “inactive” and the inhibition [2] was “inactive”.

With `C=C(C)[C@H](CC[C@@H](C)[C@@H]1CC[C@]2(C)C3=C(CC[C@@]12C)[C@@]1(C)CC[C@H](O)C(C)(C)[C@@H]1CC3=O)OO` the inhibition [1] was “inactive”, the Activity (A2780) was “inactive” and the inhibition [2] was “inactive”.

`CCCCCCCCCC/C=C\CCCCCC(=O)OC(CO)CO` was tested, and the Activity [1] was “inactive”, the Activity (A2780) was “inactive” and the inhibition [2] was “inactive”.

For `COc1ccc(C(=O)OCCc2ccc(O)cc2)cc1`, the Activity [1] was “inactive”, the Activity (A2780) was “inactive” and the inhibition [2] was “inactive”.

With `CC(=O)O[C@H]1CC[C@@]2(C)[C@@H]3C[C@@H]4OC(=O)C(C)=C4C=C3CC[C@@H]2C1(C)C` the Activity [1] was “inactive”, the Activity (A2780) was “inactive” and the inhibition [2] was “inactive”.

`C=C(C)[C@H](O)CC[C@H](C)[C@@H]1CC[C@]2(C)C3=CC[C@H]4C(C)(C)[C@@H](O)CC[C@]4(C)C3=CC[C@@]12C` was tested, and the inhibition [1] was “inactive”, the Activity (A2780) was “inactive” and the inhibition [2] was “inactive”.

For `C[C@H]1[C@H](C)CC[C@]2(CO)CC[C@]3(C)C(=CC[C@@H]4[C@@]5(C)CC[C@H](O)C(C)(C)[C@@H]5CC[C@]43C)[C@H]12`, the Activity [1] was “inactive”, the Activity (A2780) was “inactive” and the inhibition [2] was “inactive”.
